# Hck Nef HTS: human Hck-Nef kinase inhibition; P08631; Recombinant Hck-YEEI plus Nef, Z-Lyte FRET kinase assay; inhibition, % at 20 µM; 0.68% of 220,000 active; AID 463187;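 active = Hck-Nef kinase inhibition above about 50%, limit read from the data; inactive = inhibition below that limit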;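 note: 0% = DMSO with Hck plus Nef and 100% = Hck alone without Nef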
# MDM2 E3 inh: inhibitors of human Mdm2 E3 ubiquitin ligase; cell-based MDM2 ubiquitination luciferase reporter, 2 h; 0 = plate control, 100 = twice control, blank-subtracted; signal enhancement, % at 5 µM; AID 1230; Q00987; 0.11% of 210,000 active;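 active = signal enhancement of 30% or more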;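 note: luminescence tracks abundance of the self-degrading MDM2-luciferase fusion protein; higher signal means inhibition of MDM2 E3 ligase activity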
# Target sequence (Q00987 whole entry, looked up, the tested form may be a part): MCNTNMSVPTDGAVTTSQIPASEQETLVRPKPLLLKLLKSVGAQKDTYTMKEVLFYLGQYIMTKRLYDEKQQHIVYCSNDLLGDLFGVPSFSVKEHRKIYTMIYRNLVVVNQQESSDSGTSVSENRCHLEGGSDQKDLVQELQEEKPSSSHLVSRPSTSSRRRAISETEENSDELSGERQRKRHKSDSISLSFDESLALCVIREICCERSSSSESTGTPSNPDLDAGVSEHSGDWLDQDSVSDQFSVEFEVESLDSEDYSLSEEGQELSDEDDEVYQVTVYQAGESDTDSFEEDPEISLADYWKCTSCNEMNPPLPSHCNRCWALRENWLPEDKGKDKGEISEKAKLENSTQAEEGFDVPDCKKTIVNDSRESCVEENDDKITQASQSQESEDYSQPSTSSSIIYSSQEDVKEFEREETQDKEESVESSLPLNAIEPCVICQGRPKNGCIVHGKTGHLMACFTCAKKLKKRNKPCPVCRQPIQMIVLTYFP
#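 test system = mammalian cells stably expressing self-ubiquitinating, self-degrading MDM2 E3–luciferase fusion | quantity = 2000 cells/well | incubation = cell settling 4 h, compound treatment 2 h, both 37 °C | signal = luminescence with SteadyLite reagent, 15 min at room temperature | evaluation = % enhancement relative to plate controls after blank subtraction | benchmarks = plate controls and plate blanks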
# Dynein transport: dynein cargo transport inhibition; 3617.4 mouse cells, GR-EGFP nuclear translocation imaging; test concentration mostly 20 µM; stimulated with dexamethasone, 1 µM; active compounds read low; z-score, hits read low; 0.47% of 220,000 active; AID 1381;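 active = plate z-score of nuclear minus cytoplasmic receptor signal below a set negative limit, without overly bright fluorescence or cell loss, cut at about -3.5 in these data, passing the limit was not always enough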;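 note: z-score of nuclear minus cytoplasmic ring GR-EGFP intensity difference per well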
#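 Buffer or medium – tet-free medium with charcoal-stripped serum · Signal – automated 10x imaging of fixed Hoechst-stained cells · Also added – dexamethasone agonist, 1.0 µM final, for 30 min · Incubation – induction 48 h, compound 1 h, agonist 30 min · Read-out – GR-EGFP nuclear translocation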
# zVAD death inh: blocks zVAD induced death of L929 cells | L929 zVAD necroptosis rescue, ATP luminescence, 24 h; with zVAD 60 µM | 0.38% of 220,000 active | viability rescue, % at 10 µM;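 active = activation, scaled between plate controls, above about 75%, limit read from the data; inactive = activation under that limit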;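 note: 0% = zVAD with DMSO and 100% = DMSO alone without zVAD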
# TNF death inh: blocks TNF-alpha induced death of Jurkat FADD-/- cells; Jurkat FADD-/- TNF necroptosis rescue, ATP luminescence, 24 h; 0 = TNF only, 100 = no-TNF cells; 0.068% of 220,000 active; activation (protection from cell death), % at 10 µM;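 active = activation, meaning protection from cell death, of at least 50% relative to plate controls; inactive = activation below 50%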;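 note: necroptosis triggered by 40 ng/mL TNF-alpha added together with compound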
# Autophagy HCS: autophagy modulation, high-content screen. AID 463193. calls only at 10 µM (by protocol). MEF GFP-LC3 puncta imaging; test concentration mostly 10 µM. 0.98% of 190,000 active;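 active = percentage of spot-positive cells more than 3 SD above its plate mean, without a fluorescence outlier flag or 80% toxicity; inconclusive = no clear call, values can overlap the other calls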;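 note: spot-positive cell cutoff set from DMSO-treated cells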
# Dynein inh conf: dynein cargo transport inhibition, confirmation; shares compounds with Dynein transport; 3617.4 GR-EGFP nuclear translocation imaging, dexamethasone-induced; calls only at 20 µM; 69% of 1,000 active;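 active = inhibition of receptor movement into the nucleus at or above a set limit in both runs, with normal cell brightness and cell count; inconclusive = limit reached in only one run, brightness and count normal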;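 note: dexamethasone at 1 µM final in well for 30 min; nuclear minus cytoplasmic GR-EGFP mean intensity difference in channel 2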
# Numbers without * were called inactive; i = inactive; ? = inconclusive; / = no result shown; + = active, no number. Compounds with a hit are over-represented: about 2.4% of the library has one in this group of screens.
SMILES,Hck Nef HTS,MDM2 E3 inh,Dynein transport,zVAD death inh,TNF death inh,Autophagy HCS,Dynein inh conf
O=C(CN1CCNC(=O)C1)NCCc1ccc(Cl)cc1Cl,6.8,6.5,-0.274,0.2,0.1,i,/
Cc1ccc(N=c2c([N+](=O)[O-])nn(-c3ccccc3)n2O)c(C)c1,4.1,-5.3,-1.02,-0.7,-8.5,i,/
O=C(O)c1cnc(-c2ccccc2)nc1C(F)(F)F,2.8,2.6,0.0469,0.0,0.0,i,/
C/C(=N/NC(=O)c1cccs1)c1ccc(NC(=O)COc2ccc(Cl)cc2Cl)cc1,14.4,-16.1,-0.777,0.1,-1.7,+,/
COc1ccc(CCNC(=O)CC(c2ccccc2)c2cccc(C)c2O)cc1OC (configuration not stated),4.0,/,-0.0686,-1.1,-0.1,i,/
O=C(Nc1ccc(N2CCCC2)c(Cl)c1)c1ccco1,-6.2,-36.8,1.8,7.8,-1.5,i,/
O=C(O)c1ccc(NC2=C(Cl)C(=O)c3ccccc3C2=O)cc1,-11.3,-12.3,-5.21*,9.0,-28.9,/,+
O=C(CN1CCOCCOCCOCCOCC1)Nc1ccccc1,4.6,5.5,-0.274,1.7,0.3,i,/
O=C(OCCN1C(=O)c2cccc3c(N4CCOCC4)ccc(c23)C1=O)c1cccc(Cl)c1,-6.6,-9.9,-3.8,1.1,-1.4,+,?
O=C(/C=C/c1ccncc1)c1ccc2c(c1)OCCO2,33.0,2.0,-5.44*,-0.9,-8.9,i,+
COc1ccc(CN2CCN(CC(O)Cn3c4ccccc4c4ccccc43)CC2)cc1 (configuration not stated),3.7,4.0,-1.1,5.2,7.0,i,/
CC[n+]1c(/C=C2\Sc3ccccc3N2C)ccc2cccc(C)c21,20.8,-32.0,-8.47*,23.2,-16.6,?,+
COc1ccc(NC(=O)c2ccc(S(=O)(=O)N3CCOCC3)o2)cc1,2.3,-11.3,0.188,-0.3,0.1,/,/
COc1cc(/C=N/NC(=O)C(=O)Nc2ccccn2)ccc1O,-0.5,-23.6,0.976,0.4,0.5,i,/
Cc1ccc(/C=C(\C#N)C(=O)Nc2c(C)cccc2C)s1,23.9,-14.3,-0.342,1.2,-0.2,i,/
C=CCn1c2ccccc2c2nnc(SCCCn3c(=O)[nH]c4ccccc43)nc21,3.1,-20.0,-0.207,0.5,-7.0,i,/
O=C(c1cc(=O)[nH]c2ccccc12)N1CCN(c2ccccc2)CC1,12.7,-16.1,0.495,1.2,1.3,/,/
S=C1N(c2ccccc2)CN(CCN2CCOCC2)CN1c1ccccc1,0.5,-11.5,0.124,-0.8,0.1,/,/
COC(=O)c1cc(S(=O)(=O)N2CCOCC2)c(N2CCOCC2)cc1N1CCOCC1,-2.5,-1.0,-0.372,2.5,1.2,i,/
OCCC1CN(C/C(Cl)=C/c2ccccc2)CCN1C1CCCC1 (configuration not stated),18.8,-8.0,-0.735,-0.6,2.3,+,/
Cc1ccc(C)c2nc3sc(C(=O)N4CCCc5ccccc54)c(N)c3cc12,-1.8,-16.5,-7.09,1.3,-5.6,+,i
CC(=O)N1CCn2c3ccc(C)cc3c3cccc1c32,-6.8,-9.8,-0.797,-0.2,0.4,i,/
CCOc1cccc2cc(-c3nnc(NCc4ccc5c(c4)OCO5)s3)c(=O)oc12,0.4,-1.4,0.0647,0.2,1.5,+,/
COc1cc(N2CN=c3s/c(=C\c4ccccn4)c(=O)n3C2)cc(OC)c1OC,7.3,-21.3,0.0776,3.3,1.2,i,/
CN1C(=O)C(O)(CC(=O)/C=C\c2ccc3c(c2)OCO3)c2ccccc21 (configuration not stated),21.9,-6.6,-4.55*,5.6,3.5,i,+
Cc1ccc(N2CC(C(=O)Nc3nccs3)CC2=O)cc1Cl (configuration not stated),1.1,-4.2,-0.608,45.2,16.6,+,/

# Source: PubChem (several laboratories)
